# In ChEMBL document CHEMBL3120087, “3D QSAR studies based in silico screening of 4,5,6-triphenyl-1,2,3,4-tetrahydropyrimidine analogs for anti-inflammatory activity” (2014):
# Experiments:
# [1] = system: Rattus norvegicus; assay: Antiinflammatory activity in rat assessed as reduction of paw edema; format: functional
# Method in brief: (§1)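 Albino rats of either sex (150–200 g), six per group, fasted 12 h with water only. […] Paw volume measured by plethysmometer immediately (initial) and then hourly to 4 h. Mean paw volume ± SEM reported with % inhibition of edema versus control.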
# [2] = system: Rattus norvegicus; assay: Antiinflammatory activity in albino rat assessed as inhibition of carrageenan-induced paw edema at 20 mg/kg, po administered 1 hr prior to carrageenan challenge measured after 3 hrs relative to vehicle-treated control; format: functional; method in brief: as §1
# [3] = system: Rattus norvegicus; assay: Antiinflammatory activity in albino rat assessed as inhibition of carrageenan-induced paw edema at 20 mg/kg, po administered 1 hr prior to carrageenan challenge measured after 2 hrs relative to vehicle-treated control; format: functional; method in brief: as §1
# [4] = biological target: T1, Prostaglandin G/H synthase 1 (Ovis aries) (UniProt P05979); assay: Inhibition of ovine COX1 using TMPD as substrate at 20 uM incubated for 5 mins prior to substrate addition measured after 5 mins by colorimetry
# T1 sequence (whole entry): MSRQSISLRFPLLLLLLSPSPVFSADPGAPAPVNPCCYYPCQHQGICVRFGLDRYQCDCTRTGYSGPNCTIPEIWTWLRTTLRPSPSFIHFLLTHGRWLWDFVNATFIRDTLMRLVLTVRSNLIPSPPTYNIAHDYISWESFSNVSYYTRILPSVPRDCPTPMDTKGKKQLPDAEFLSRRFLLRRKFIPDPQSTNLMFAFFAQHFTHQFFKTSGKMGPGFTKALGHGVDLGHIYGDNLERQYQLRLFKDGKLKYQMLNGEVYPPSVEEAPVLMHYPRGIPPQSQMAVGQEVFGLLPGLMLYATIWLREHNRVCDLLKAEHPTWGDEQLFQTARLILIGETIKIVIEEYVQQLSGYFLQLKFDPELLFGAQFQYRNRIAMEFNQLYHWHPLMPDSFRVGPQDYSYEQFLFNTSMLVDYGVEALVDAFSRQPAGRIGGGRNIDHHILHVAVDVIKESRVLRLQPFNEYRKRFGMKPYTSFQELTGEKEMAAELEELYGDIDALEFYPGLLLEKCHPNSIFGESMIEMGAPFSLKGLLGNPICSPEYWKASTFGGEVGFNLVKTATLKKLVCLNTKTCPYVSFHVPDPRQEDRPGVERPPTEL
# Method in brief: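 Colorimetric COX assay using peroxidase activity of ovine cyclooxygenase to oxidize TMPD. Assay mixture mixed and incubated at 25 °C for 5 min. Enzyme activity read as absorbance at 590 nm.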
# [5] = system: Rattus norvegicus; assay: Antiinflammatory activity in albino rat assessed as inhibition of carrageenan-induced paw edema at 20 mg/kg, po administered 1 hr prior to carrageenan challenge measured after 1 hr relative to vehicle-treated control; format: functional; method in brief: as §1
# [6] = system: Rattus norvegicus; assay: Antiinflammatory activity in albino rat assessed as inhibition of carrageenan-induced paw edema at 20 mg/kg, po administered 1 hr prior to carrageenan challenge measured after 4 hrs relative to vehicle-treated control; format: functional; method in brief: as §1
# [7] = system: Rattus norvegicus; assay: Antiinflammatory activity in albino rat assessed as inhibition of carrageenan-induced paw edema at 20 mg/kg, po administered 1 hr prior to carrageenan challenge measured after 24 hrs relative to vehicle-treated control; format: functional
smiles,measurement,setting,value
COc1ccc(C2NC(=N)NC(c3ccccc3)=C2CC(=O)O)cc1 (configuration not stated),log(activity),[1],0.82
CN(C)c1ccc(C2NC(=O)NC(c3ccc(S(C)(=O)=O)cc3)=C2c2ccccc2)cc1 (configuration not stated),inhibition in vivo at 20 mg/kg,[2],26.9%
same,inhibition in vivo at 20 mg/kg,[3],41.4%
same,inhibition,[4],2.36%
same,inhibition in vivo at 20 mg/kg,[5],46.9%
same,inhibition in vivo at 20 mg/kg,[6],9.52%
O=C(O)CC1=C(c2ccccc2)N=C(S)NC1c1ccccc1 (configuration not stated),log(activity),[1],0.52
O=C(O)CC1=C(c2ccc(Cl)cc2)N=C(S)NC1c1ccco1 (configuration not stated),log(activity),[1],0.24
COc1ccc(C2NC(=N)NC(c3ccc(Cl)cc3)=C2c2ccc(S(C)(=O)=O)cc2)cc1 (configuration not stated),inhibition in vivo at 20 mg/kg,[2],43.6%
same,inhibition in vivo at 20 mg/kg,[7],15.6%
same,inhibition in vivo at 20 mg/kg,[3],20.5%
same,inhibition in vivo at 20 mg/kg,[5],30.2%
same,inhibition in vivo at 20 mg/kg,[6],28.6%
Cc1ccc(C2=C(CC(=O)O)C(c3cccnc3)NC(=N)N2)cc1 (configuration not stated),log(activity),[1],0.58
N=C1NC(c2ccc(Cl)cc2)=C(CC(=O)O)C(c2cccnc2)N1 (configuration not stated),log(activity),[1],0.54
Cc1ccc(C2=C(CC(=O)O)C(c3ccccc3)NC(=N)N2)cc1 (configuration not stated),log(activity),[1],0.82
N=C1NC(c2ccccc2)=C(CC(=O)O)C(c2ccc(Cl)cc2)N1 (configuration not stated),log(activity),[1],0.64
Cc1ccc(C2=C(CC(=O)O)C(c3ccc(Cl)cc3)NC(S)=N2)cc1 (configuration not stated),log(activity),[1],0.72
O=C(O)CC1=C(c2ccc(Cl)cc2)N=C(S)NC1c1cccnc1 (configuration not stated),log(activity),[1],0.35
O=C(O)CC1=C(c2ccccc2)N=C(S)NC1c1ccc(Cl)cc1 (configuration not stated),log(activity),[1],0.88
Cc1ccc(C2=C(CC(=O)O)C(c3cccnc3)NC(S)=N2)cc1 (configuration not stated),log(activity),[1],0.11
COc1ccc(C2NC(S)=NC(c3ccccc3)=C2CC(=O)O)cc1 (configuration not stated),log(activity),[1],0.92
O=C(O)CC1=C(c2ccccc2)N=C(S)NC1c1cccnc1 (configuration not stated),log(activity),[1],0.46
COc1ccc(OC)c(C2NC(=O)NC(c3ccc(S(C)(=O)=O)cc3)=C2c2ccccc2)c1 (configuration not stated),inhibition in vivo at 20 mg/kg,[2],24.4%
same,inhibition in vivo at 20 mg/kg,[3],19.1%
same,inhibition in vivo at 20 mg/kg,[5],35.6%
same,inhibition in vivo at 20 mg/kg,[6],17.3%
O=C(O)CC1=C(c2ccc(Cl)cc2)N=C(S)NC1c1ccccc1 (configuration not stated),log(activity),[1],0.65
N=C1NC(c2ccc(Cl)cc2)=C(CC(=O)O)C(c2cccs2)N1 (configuration not stated),log(activity),[1],0.64
N=C1NC(c2ccccc2)=C(CC(=O)O)C(c2ccco2)N1 (configuration not stated),log(activity),[1],0.55
CN(C)c1ccc(C2NC(=O)NC(c3ccc(Cl)cc3)=C2c2ccc(S(C)(=O)=O)cc2)cc1 (configuration not stated),inhibition in vivo at 20 mg/kg,[2],28.9%
same,inhibition in vivo at 20 mg/kg,[3],27.6%
same,inhibition in vivo at 20 mg/kg,[5],18%
same,inhibition in vivo at 20 mg/kg,[6],16.1%
N=C1NC(c2ccc(Cl)cc2)=C(CC(=O)O)C(c2ccc(Cl)cc2)N1 (configuration not stated),log(activity),[1],0.74
O=C(O)CC1=C(c2ccccc2)N=C(S)NC1c1cccs1 (configuration not stated),log(activity),[1],0.64
N=C1NC(c2ccc(Cl)cc2)=C(CC(=O)O)C(c2ccco2)N1 (configuration not stated),log(activity),[1],0.56
Cc1ccc(C2=C(CC(=O)O)C(c3cccs3)NC(S)=N2)cc1 (configuration not stated),log(activity),[1],0.28
COc1ccc(C2NC(=N)NC(c3ccc(C)cc3)=C2CC(=O)O)cc1 (configuration not stated),log(activity),[1],0.88
Cc1ccc(C2=C(CC(=O)O)C(c3cccs3)NC(=N)N2)cc1 (configuration not stated),log(activity),[1],0.64
N=C1NC(c2ccccc2)=C(CC(=O)O)C(c2cccnc2)N1 (configuration not stated),log(activity),[1],0.3
COc1ccc(C2NC(=N)NC(c3ccc(Cl)cc3)=C2CC(=O)O)cc1 (configuration not stated),log(activity),[1],0.92
Cc1ccc(C2=C(CC(=O)O)C(c3ccccc3)NC(S)=N2)cc1 (configuration not stated),log(activity),[1],0.82
COc1ccc(C2NC(S)=NC(c3ccc(Cl)cc3)=C2CC(=O)O)cc1 (configuration not stated),log(activity),[1],1.02
COc1ccc(C2NC(=S)NC(c3ccc(S(C)(=O)=O)cc3)=C2c2ccccc2)c(OC)c1 (configuration not stated),inhibition in vivo at 20 mg/kg,[2],10.2%
same,inhibition in vivo at 20 mg/kg,[3],26.7%
same,inhibition in vivo at 20 mg/kg,[5],15.3%
Cc1ccc(C2=C(CC(=O)O)C(c3ccco3)NC(S)=N2)cc1 (configuration not stated),log(activity),[1],0.31
N=C1NC(c2ccccc2)=C(CC(=O)O)C(c2cccs2)N1 (configuration not stated),log(activity),[1],0.51
Cc1ccc(C2=C(CC(=O)O)C(c3ccc(Cl)cc3)NC(=N)N2)cc1 (configuration not stated),log(activity),[1],0.68
Cc1ccc(C2=C(CC(=O)O)C(c3ccco3)NC(=N)N2)cc1 (configuration not stated),log(activity),[1],0.54
O=C(O)CC1=C(c2ccc(Cl)cc2)N=C(S)NC1c1cccs1 (configuration not stated),log(activity),[1],0.54
COc1ccc(C2NC(=O)NC(c3ccc(S(C)(=O)=O)cc3)=C2c2ccccc2)c(OC)c1 (configuration not stated),inhibition in vivo at 20 mg/kg,[2],39.1%
same,inhibition in vivo at 20 mg/kg,[3],28.1%
same,inhibition in vivo at 20 mg/kg,[5],21.6%
N=C1NC(c2ccccc2)=C(CC(=O)O)C(c2ccccc2)N1 (configuration not stated),log(activity),[1],0.64
O=C(O)CC1=C(c2ccc(Cl)cc2)N=C(S)NC1c1ccc(Cl)cc1 (configuration not stated),log(activity),[1],0.82
COc1ccc(OC)c(C2NC(=N)NC(c3ccc(S(C)(=O)=O)cc3)=C2c2ccccc2)c1 (configuration not stated),inhibition in vivo at 20 mg/kg,[2],20.3%
same,inhibition in vivo at 20 mg/kg,[3],24.3%
same,inhibition in vivo at 20 mg/kg,[5],25.2%
same,inhibition in vivo at 20 mg/kg,[6],10.7%
O=C(O)CC1=C(c2ccccc2)N=C(S)NC1c1ccco1 (configuration not stated),log(activity),[1],0.57
COc1ccc(C2NC(=N)NC(c3ccc(S(C)(=O)=O)cc3)=C2c2ccccc2)cc1OC (configuration not stated),inhibition in vivo at 20 mg/kg,[2],37.1%
same,inhibition in vivo at 20 mg/kg,[7],3.9%
same,inhibition in vivo at 20 mg/kg,[3],18.6%
same,inhibition in vivo at 20 mg/kg,[5],24.8%
same,inhibition in vivo at 20 mg/kg,[6],11.3%
N=C1NC(c2ccc(Cl)cc2)=C(CC(=O)O)C(c2ccccc2)N1 (configuration not stated),log(activity),[1],0.78
COc1ccc(C2NC(S)=NC(c3ccc(C)cc3)=C2CC(=O)O)cc1 (configuration not stated),log(activity),[1],0.96
CS(=O)(=O)c1ccc(C2=C(c3ccccc3)C(c3ccccc3)NC(=S)N2)cc1 (configuration not stated),inhibition in vivo at 20 mg/kg,[2],43.1%
same,inhibition in vivo at 20 mg/kg,[3],30.9%
same,inhibition in vivo at 20 mg/kg,[5],46.9%
same,inhibition in vivo at 20 mg/kg,[6],18.4%
Cc1ccc(-c2cc(C(F)(F)F)nn2-c2ccc(S(N)(=O)=O)cc2)cc1 [CELECOXIB],inhibition in vivo at 20 mg/kg,[2],32.5%
same,inhibition in vivo at 20 mg/kg,[7],6.49%
same,inhibition in vivo at 20 mg/kg,[3],41.9%
same,inhibition in vivo at 20 mg/kg,[5],48.2%
same,inhibition in vivo at 20 mg/kg,[6],17.9%
COc1ccc(OC)c(C2NC(=O)NC(c3ccc(Cl)cc3)=C2c2ccc(S(N)(=O)=O)cc2)c1 (configuration not stated),inhibition in vivo at 20 mg/kg,[2],24.4%
same,inhibition in vivo at 20 mg/kg,[3],28.1%
same,inhibition in vivo at 20 mg/kg,[5],18%
same,inhibition in vivo at 20 mg/kg,[6],14.3%
